The text below walks through data of ChEMBL document CHEMBL1926657, “Novel bioactive metabolites of dipyrone (metamizol)” (Bioorg Med Chem, 2012).

pEC50, pIC50, pKi: −log10 of the molar value. Active and inactive are the calls of the source. The calls are words filed in the database; no cut-off is given here.

The test system of series [1] is Brain. Nature of the series: Prodrug activation in FAAH wild type C57BL/6 mouse brain assessed as formation of arachidonoyl-4-aminoantipyrin at 600 mg/kg, po administered daily measured after 120 hrs. More on the design: dose 600 mg/kg, route oral. It is filed as organism-based. The note with it: in vivo. Put shortly:
(§1)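 Dipyrone was given in the drinking water, and mice were killed on day 2 (48 h) or day 5 (120 h) under isoflurane. Tissue was extracted with diisopropyl ether/ethyl acetate 1:3, dried and taken up in acetonitrile/water 9:1. The amides were measured by LC-MS/MS on a C18 column. Semi-quantification used external calibration with 10, 100 and 1000 pg standards.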

Series [2] is described as follows: Prodrug activation in C57BL/6 mouse CSF assessed as formation of arachidonoyl-4-aminoantipyrin at 600 mg/kg, po administered daily measured after 48 hrs. It is filed as organism-based, Cerebrospinal fluid. Also noted: dose 600 mg/kg, route oral. The note with it: in vivo. Put shortly: as §1
Series [3] is described as follows: Prodrug activation in C57BL/6 mouse CSF assessed as formation of arachidonoyl-4-aminoantipyrin at 600 mg/kg, po administered daily measured after 120 hrs. It is filed as organism-based, Cerebrospinal fluid. The note with it: in vivo. Also noted: dose 600 mg/kg, route oral. Put shortly: as §1
Series [4] in a line: Prodrug activation in C57BL/6 mouse CSF assessed as formation of arachidonoyl-4-methylaminoantipyrin at 600 mg/kg, po administered daily measured after 48 hrs. In kind it is organism-based, Cerebrospinal fluid. Also noted: dose 600 mg/kg, route oral. The note with it: in vivo. Put shortly:
as §1

The test system of series [5] is Brain. Nature of the series: Prodrug activation in FAAH wild type C57BL/6 mouse brain assessed as formation of arachidonoyl-4-aminoantipyrin at 600 mg/kg, po administered daily measured after 48 hrs. More on the design: dose 600 mg/kg, route oral. The note with it: in vivo. It is filed as organism-based. Put shortly:
as §1

Series [6] relates to Spleen. Nature of the series: Prodrug activation in C57BL/6 mouse spleen assessed as formation of arachidonoyl-4-methylaminoantipyrin at 600 mg/kg, po administered daily measured after 48 hrs. In kind it is organism-based. More on the design: dose 600 mg/kg, route oral. The conditions noted are these: in vivo. Put shortly:
as §1

Series [7] can be described thus: Prodrug activation in C57BL/6 mouse CSF assessed as formation of arachidonoyl-4-methylaminoantipyrin at 600 mg/kg, po administered daily measured after 120 hrs. It is filed as organism-based, Cerebrospinal fluid. Also noted: dose 600 mg/kg, route oral. The conditions noted are these: in vivo. Put shortly: as §1
Series [8] deals with Brain. Nature of the series: Prodrug activation in FAAH wild type C57BL/6 mouse brain assessed as formation of arachidonoyl-4-methylaminoantipyrin at 600 mg/kg, po administered daily measured after 120 hrs. In kind it is organism-based. More on the design: dose 600 mg/kg, route oral. The conditions noted are these: in vivo. Put shortly:
as §1

Series [9] has as its system Spleen. Nature of the series: Prodrug activation in C57BL/6 mouse spleen assessed as formation of arachidonoyl-4-aminoantipyrin at 600 mg/kg, po administered daily measured after 120 hrs. It is filed as organism-based. Also noted: dose 600 mg/kg, route oral. The note with it: in vivo. Put shortly:
as §1

In series [10] the test system is Brain. Nature of the series: Prodrug activation in FAAH wild type C57BL/6 mouse brain assessed as formation of arachidonoyl-4-methylaminoantipyrin at 600 mg/kg, po administered daily measured after 48 hrs. In kind it is organism-based. Also noted: dose 600 mg/kg, route oral. The note with it: in vivo. Put shortly: as §1
Series [11] has as its system Spleen. The series is described as follows: Prodrug activation in C57BL/6 mouse spleen assessed as formation of arachidonoyl-4-aminoantipyrin at 600 mg/kg, po administered daily measured after 48 hrs. It is filed as organism-based. Also noted: dose 600 mg/kg, route oral. The conditions noted are these: in vivo. Put shortly: as §1
Series [12] relates to Spleen. The series is described as follows: Prodrug activation in C57BL/6 mouse spleen assessed as formation of arachidonoyl-4-methylaminoantipyrin at 600 mg/kg, po administered daily measured after 120 hrs. It is filed as organism-based. The conditions noted are these: in vivo. More on the design: dose 600 mg/kg, route oral. Put shortly: as §1
The species named for series [13] is Mus musculus. The series is described as follows: Inhibition of COX-mediated PGE2 production in C57BL/6 mouse brain homogenate at 100 nM to 100 uM. In kind it is tissue-based. Put shortly: (§2)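 Mouse brain homogenate (20 µg) made on ice in 50 mM Tris pH 7.4 with 1 mM phenol and protease inhibitors, then incubated with inhibitor or vehicle. Reaction started with 150 µM arachidonic acid at 37°C, stopped after 5 min by acidifying to pH 2.5 with 1% formic acid. Prostanoids extracted in ethyl acetate/hexane (7:1), and PGE2 or 6-keto-PGF1α quantified by GC-MS/MS.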

The target of another series is Cannabinoid receptor 2 (Homo sapiens, UniProt P34972). Nature of the series: Displacement of [3H]CP-55940 from human recombinant CB2 receptor expressed in HEK cells. In kind it is cell-based, HEK293. In general terms: Loss of bound radioactivity is the signal in a displacement assay; it reports binding, not function.
Series [14] has as its target T1, Transient receptor potential cation channel subfamily V member 1 (Homo sapiens, UniProt Q8NER1). Nature of the series: Inhibition of TRPV1.
Another series deals with Cannabinoid receptor 1 (Homo sapiens, UniProt P21554). The series is described as follows: Displacement of [3H]CP-55940 from human recombinant CB1 receptor expressed in HEK cells. In kind it is cell-based, HEK293.
Series [15] concerns the target T1, Transient receptor potential cation channel subfamily V member 1. Nature of the series: Agonist activity at TRPV1. It is filed as functional.
Series [16] is filed under the species Mus musculus. The series is described as follows: Inhibition of PGE2 production in LPS-stimulated COX-2 knockout C57BL/6 mouse brain homogenate at 0.4 uM measured after 6 hrs. In kind it is functional. Put shortly: (§3)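 COX-1−/− or COX-2−/− mice injected i.p. with LPS 50 µg kg−1; brains taken 6 h later and homogenised in Tris pH 7.4/phenol/protease-inhibitor buffer. COX activity measured with inhibitor or vehicle: 150 µM arachidonic acid, 37°C, 5 min, formic acid stop to pH 2.5. PGE2 extracted in ethyl acetate/hexane and measured by GC-MS/MS.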

The species entered for series [17] is Mus musculus. Nature of the series: Ratio of IC50 for COX-mediated PGE2 production in C57BL/6 mouse brain homogenate measured after 6 hrs in absence of FAAH inhibitor URB532 to IC50 for COX-mediated PGE2 production in C57BL/6 mouse brain homogenate measured after 6 hrs in presence of FAAH inhibitor URB532. In kind it is tissue-based.
The nature of series [18]: (§4) Inhibition of COX-mediated PGE2 production in C57BL/6 mouse brain homogenate. In kind it is tissue-based. Put shortly:
as §2

Series [19] is filed under the species Mus musculus. Described as §4. It is filed as tissue-based. Put shortly: as §2
Series [20] is filed under the species Mus musculus. The series is described as follows: Inhibition of PGE2 production in LPS-stimulated COX-2 knockout C57BL/6 mouse brain homogenate measured after 6 hrs. In kind it is functional. The note with it: C57BL/6, Brain. Put shortly:
as §3

The species entered for series [21] is Mus musculus. Nature of the series: Inhibition of PGE2 production in LPS-stimulated COX-1 knockout C57BL/6 mouse brain homogenate measured after 6 hrs. In kind it is functional. The note with it: C57BL/6, Brain. Put shortly: as §3
The nature of series [22]: (§5) Inhibition of COX-mediated 6-keto-PGF1alpha production in C57BL/6 mouse brain homogenate. It is filed as tissue-based. Put shortly: as §2
The species named for series [23] is Mus musculus. The series is described as §5. In kind it is tissue-based. Put shortly: as §2
Series [24] is filed under the species Mus musculus. The series is described as follows: Inhibition of PGE2 production in LPS-stimulated COX-1 knockout C57BL/6 mouse brain homogenate at 0.8 uM measured after 6 hrs. It is filed as functional. Put shortly:
as §3

The nature of series [25]: Inhibition of COX-mediated PGE2 production in C57BL/6 mouse brain homogenate measured after 6 hrs in presence of FAAH inhibitor URB532. In kind it is tissue-based.
For series [26], the target named is T2, Prostaglandin G/H synthase 1 (Mus musculus, UniProt P22437).
T2 sequence (P22437 whole entry): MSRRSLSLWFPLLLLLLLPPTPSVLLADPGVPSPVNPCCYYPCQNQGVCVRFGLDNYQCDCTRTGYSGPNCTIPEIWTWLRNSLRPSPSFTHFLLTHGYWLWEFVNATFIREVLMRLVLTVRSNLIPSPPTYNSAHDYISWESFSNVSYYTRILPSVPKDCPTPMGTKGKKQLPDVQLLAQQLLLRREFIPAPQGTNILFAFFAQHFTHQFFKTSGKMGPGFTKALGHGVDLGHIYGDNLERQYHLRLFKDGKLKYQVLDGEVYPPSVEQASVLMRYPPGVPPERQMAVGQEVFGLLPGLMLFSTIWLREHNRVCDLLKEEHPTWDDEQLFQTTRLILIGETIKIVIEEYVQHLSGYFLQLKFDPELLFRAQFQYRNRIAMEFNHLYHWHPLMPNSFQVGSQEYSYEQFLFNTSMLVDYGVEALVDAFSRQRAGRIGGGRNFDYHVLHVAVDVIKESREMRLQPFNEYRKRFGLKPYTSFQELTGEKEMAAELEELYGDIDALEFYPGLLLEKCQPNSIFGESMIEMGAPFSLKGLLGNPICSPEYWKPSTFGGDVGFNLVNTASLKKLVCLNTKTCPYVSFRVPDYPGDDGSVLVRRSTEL
Nature of the series: Inhibition of COX-1 in C57BL/6 mouse brain homogenate. In kind it is tissue-based. Put shortly: (§6)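 Brain homogenate from C57BL/6 mice was prepared on ice in 50 mM Tris pH 7.4 with 1 mM phenol and protease inhibitors. 20 µg of homogenate was incubated with inhibitor or vehicle. The reaction was started with 150 µM arachidonic acid at 37°C and stopped after 5 min with formic acid to pH 2.5. Prostanoids were extracted with ethyl acetate/hexane 7:1. PGE2 and 6-keto-PGF1α were measured by GC-MS/MS, and IC50 was determined.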

In series [27] the target is T3, Prostaglandin G/H synthase 2 (Mus musculus, UniProt Q05769).
T3 sequence (Q05769 whole entry): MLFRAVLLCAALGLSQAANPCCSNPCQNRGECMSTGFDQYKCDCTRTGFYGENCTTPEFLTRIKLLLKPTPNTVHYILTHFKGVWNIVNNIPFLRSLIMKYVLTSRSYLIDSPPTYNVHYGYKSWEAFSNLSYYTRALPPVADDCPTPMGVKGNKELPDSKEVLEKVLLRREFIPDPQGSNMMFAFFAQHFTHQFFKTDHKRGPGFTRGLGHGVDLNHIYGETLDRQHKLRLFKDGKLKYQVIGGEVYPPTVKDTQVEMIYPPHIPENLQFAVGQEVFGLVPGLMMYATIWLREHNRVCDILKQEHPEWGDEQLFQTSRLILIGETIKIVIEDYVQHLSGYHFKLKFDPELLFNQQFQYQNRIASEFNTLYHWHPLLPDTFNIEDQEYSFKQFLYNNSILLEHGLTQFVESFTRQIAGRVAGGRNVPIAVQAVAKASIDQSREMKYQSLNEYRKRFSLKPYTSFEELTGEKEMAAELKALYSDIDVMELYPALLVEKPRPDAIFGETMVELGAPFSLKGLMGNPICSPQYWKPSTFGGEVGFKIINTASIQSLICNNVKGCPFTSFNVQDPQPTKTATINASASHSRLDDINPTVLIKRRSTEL
Nature of the series: Inhibition of COX-2 in C57BL/6 mouse brain homogenate. In kind it is tissue-based. Put shortly:
as §6

One may read the inhibition as the percentage by which the read-out fell short of the control. As a reminder, the pKi is the Ki on a negative log10 scale, so that one unit is a factor of ten. In general, pEC50 refers to −log10 of the EC50, conventionally taken in molar units. By pIC50 is commonly meant −log10 of the IC50, conventionally taken in molar units.

Sequence of Cannabinoid receptor 1 (P21554 whole entry): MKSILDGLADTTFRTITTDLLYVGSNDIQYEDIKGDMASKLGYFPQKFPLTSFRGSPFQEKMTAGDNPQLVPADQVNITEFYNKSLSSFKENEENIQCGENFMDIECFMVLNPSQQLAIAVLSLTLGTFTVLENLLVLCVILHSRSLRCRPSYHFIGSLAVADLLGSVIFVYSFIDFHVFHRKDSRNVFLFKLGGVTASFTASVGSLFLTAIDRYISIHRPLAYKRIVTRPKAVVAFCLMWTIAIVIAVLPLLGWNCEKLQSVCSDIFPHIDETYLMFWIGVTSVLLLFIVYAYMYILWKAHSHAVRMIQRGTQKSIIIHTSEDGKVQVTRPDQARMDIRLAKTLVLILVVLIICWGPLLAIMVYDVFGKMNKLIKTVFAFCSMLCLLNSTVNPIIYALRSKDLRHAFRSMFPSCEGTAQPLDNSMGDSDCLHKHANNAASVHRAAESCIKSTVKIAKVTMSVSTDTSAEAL
Sequence of Cannabinoid receptor 2 (P34972 whole entry): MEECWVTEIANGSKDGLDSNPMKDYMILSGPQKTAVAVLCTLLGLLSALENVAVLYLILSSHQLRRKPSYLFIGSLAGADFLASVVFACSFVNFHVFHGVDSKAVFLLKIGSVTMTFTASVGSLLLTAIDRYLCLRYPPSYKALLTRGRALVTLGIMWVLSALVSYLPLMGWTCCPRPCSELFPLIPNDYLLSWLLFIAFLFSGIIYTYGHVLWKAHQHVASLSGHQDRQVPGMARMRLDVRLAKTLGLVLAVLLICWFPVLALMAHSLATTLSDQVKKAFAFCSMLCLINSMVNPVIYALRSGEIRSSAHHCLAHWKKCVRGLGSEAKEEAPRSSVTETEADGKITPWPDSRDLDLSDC
T1 sequence (Q8NER1 whole entry): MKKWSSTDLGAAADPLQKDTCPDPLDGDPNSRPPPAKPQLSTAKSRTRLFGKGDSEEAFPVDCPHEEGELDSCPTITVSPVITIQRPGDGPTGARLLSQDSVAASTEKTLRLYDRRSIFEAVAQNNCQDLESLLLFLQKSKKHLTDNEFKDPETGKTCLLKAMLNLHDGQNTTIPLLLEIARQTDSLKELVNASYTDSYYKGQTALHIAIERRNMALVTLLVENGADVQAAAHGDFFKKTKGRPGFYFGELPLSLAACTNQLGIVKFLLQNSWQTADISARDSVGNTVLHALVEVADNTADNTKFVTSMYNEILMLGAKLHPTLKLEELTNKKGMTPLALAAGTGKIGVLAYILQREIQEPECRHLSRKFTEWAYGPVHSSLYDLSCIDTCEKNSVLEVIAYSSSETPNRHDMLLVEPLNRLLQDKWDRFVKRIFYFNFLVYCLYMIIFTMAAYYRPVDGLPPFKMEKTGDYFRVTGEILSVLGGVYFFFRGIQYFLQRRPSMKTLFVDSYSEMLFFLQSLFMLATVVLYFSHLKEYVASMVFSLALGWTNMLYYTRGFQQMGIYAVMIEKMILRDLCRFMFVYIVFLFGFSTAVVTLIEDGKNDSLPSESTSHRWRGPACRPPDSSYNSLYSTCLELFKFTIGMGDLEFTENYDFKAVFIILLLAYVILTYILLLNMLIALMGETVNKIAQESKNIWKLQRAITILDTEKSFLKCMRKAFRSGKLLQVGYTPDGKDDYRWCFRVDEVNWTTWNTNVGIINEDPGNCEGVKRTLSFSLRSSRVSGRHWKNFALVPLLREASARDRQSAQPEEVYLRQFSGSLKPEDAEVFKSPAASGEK

As to `Cc1c(N(C)CS(=O)(=O)[O-])c(=O)n(-c2ccccc2)n1C.[Na+]` [DIPYRONE SODIUM], the Drug metabolism result (in the series with Brain [1]; in [2]; in series [3]; in series [4]; with Brain [5]; with Spleen [6]) was “Active” in each case. In addition, the Drug metabolism entry (in [7]; with Brain [8]; in the series with Spleen [9]; in the series on Brain [10]; in the series on Spleen [11]; in the series on Spleen [12]) was “Active” throughout.

In the case of `CCCCC/C=C\C/C=C\C/C=C\C/C=C\CCCC(=O)Nc1c(C)n(C)n(-c2ccccc2)c1=O`, the inhibition result (in the series listed under Mus musculus [13]; in series [14]) was “inactive” throughout. For the same compound, the pKi at Cannabinoid receptor 2 was 5.27; on Cannabinoid receptor 1, 5.54.

The compound `CCCCC/C=C\C/C=C\C/C=C\C/C=C\CCCC(=O)Nc1ccc(O)cc1` showed a pEC50 in [15] of 7.59.

As for `CCCCC/C=C\C/C=C\C/C=C\C/C=C\CCCC(=O)N(C)c1c(C)n(C)n(-c2ccccc2)c1=O`, the inhibition was 30% in the series filed under Mus musculus [16], “Dose-dependent effect” in the series listed under Mus musculus [19] and “Dose-dependent effect” in the series filed under Mus musculus [23]. The Ratio IC50 in the series listed under Mus musculus [17] is over 200. For the same compound, the pIC50 is 4.88 in [18]; 6.97 in the series listed under Mus musculus [20]; 6.45 in the series filed under Mus musculus [21]; 5.28 in series [22]; 7.24 in series [25]. For the same compound, the pKi was 5.52 on Cannabinoid receptor 2 and 5.11 at Cannabinoid receptor 1. Also, the inhibition result in the series filed under Mus musculus [24] is “Active”.

As for `Cc1c(N)c(=O)n(-c2ccccc2)n1C` [AMPYRONE], the pIC50 in series [26] and in series [27] was 3.00 in each case.
